Test results from ChEMBL document CHEMBL5032534, “COUPY Coumarins as Novel Mitochondria-Targeted Photodynamic Therapy Anticancer Agents” (J Med Chem, 2021).
Active and inactive are the calls of the source. The rule behind the calls is not given here.

Legend:
[1] = Selectivity index, ratio of IC50 for cytotoxicity against BGM cells assessed as reduction in cell viability in dark to IC50 for cytotoxicity against human HeLA cells assessed as reduction in cell viability in dark; type: toxicity, cell-based; conditions: African green monkey (BGM cells), BGM cells versus HeLa cells, read-out: Ratio IC50
Outline: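 Selectivity factor is the dark IC50 in BGM normal renal cells over the dark IC50 in HeLa cells. Both come from the MTT phototoxicity procedure without irradiation.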

[2] = Selectivity index, ratio of IC50 for cytotoxicity against CHO cells to IC50 for antiproliferative activity against A2780 cells; type: toxicity, cell-based; conditions: Chinese hamster (CHO cells); human (A2780 cells), CHO cells versus A2780 cells; read-out: Ratio IC50
Outline: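 Selectivity factor is the IC50 in CHO cells over the IC50 in A2780 cells. Both were measured after 48 h of continuous treatment by MTT.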

[3] = tested on: HeLa; experiment: Induction of ROS generation in human HeLa cells at 5 uM incubated for 1 hr in dark followed by irradiation with visible light for 1 hr under normoxic condition in presence of 5 mM NAC by DCFH-DA staining based flow cytometric analysis; type: functional, cell-based; conditions: time 2.0 hrs
Outline: (§1)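 HeLa cells were seeded at 2 × 10^4/well for 24 h under 21% or 2% O2. They were co-treated with 5 μM compound plus a scavenger, which stayed present throughout: NAC 5 mM, NaN3 5 mM, mannitol 50 mM, tiron 5 mM, sodium pyruvate 10 mM or Trolox 0.1 mM. Cells were held 1 h dark, then 1 h under visible light, stained 30 min with 10 μM DCFH-DA, trypsinized and analysed by flow cytometry. At least two independent experiments, n = 3.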

[4] = tested on: HeLa; experiment: Induction of ROS generation in human HeLa cells at 5 uM incubated for 1 hr in dark followed by irradiation with visible light for 1 hr under hypoxic condition in presence of 5 mM NAC by DCFH-DA staining based flow cytometric analysis; type: functional, cell-based; conditions: time 2.0 hrs; outline: as §1
[5] = Induction of singlet oxygen generation in air-saturated DCM solution assessed as reduction in 1,3-diphenylisobenzofuran absorption irradiated with 505 nanometer green light by DPBF-based assay; type: functional
[6] = tested on: HeLa; experiment: Induction of mitochondrial membrane potential loss in human HeLa cells at 5 uM measured after 24 hrs by JC-1 dye-based flow cytometric analysis; type: functional, cell-based
Outline: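 HeLa cells were seeded at 1.5 × 10^5 in 12-well plates for 24 h and treated for 24 h. Vehicle control held 0.4% DMSO and antimycin A (50 μM) served as positive control. Cells were stained with JC-1 (1 μM, 20 min) and analysed by flow cytometry (10^4 events; ex 488 nm; green 530 nm and red 585 nm channels). At least two independent experiments.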

[7] = tested on: HeLa; experiment: Effect on cell cycle distribution in human HeLa cells at 5 uM incubated for 30 mins in dark by RNase/propidium iodide staining based FACS analysis; type: functional
Outline: (§2)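 HeLa cells were seeded at 1.5 × 10^5/well and treated for 0.5 h, with or without 1 h visible-light irradiation, followed by 24 h recovery. Cells were fixed in ice-cold 70% ethanol for 1 h and stained with PI (40 μg/mL) plus RNase (1 μg/mL) for 30 min at 310 K. Analysis was by flow cytometry in the FL2-A channel. At least two independent experiments, n = 3.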

[8] = tested on: HeLa; experiment: Induction of autophagy in human HeLa cells […] pretreated with wortmannin for 1 hr followed by irradiation schedule for 1 hr by MDC staining based confocal microscopic analysis; type: functional
[9] = tested on: HeLa; experiment: Induction of ROS generation in human HeLa cells at 5 uM incubated for 1 hr in dark followed by irradiation with visible light for 1 hr under normoxic condition in presence of Trolox by DCFH-DA staining based flow cytometric analysis; type: functional, cell-based; conditions: time 2.0 hrs; outline: as §1
[10] = tested on: HeLa; experiment: Induction of superoxide anion generation in human HeLa cells assessed as increase in DHE fluorescence at 5 uM incubated for 1 hr in dark followed by irradiation with visible light for 1 hr under hypoxic condition in presence of tiron by DHE staining based flow cytometric analysis; conditions: time 2.0 hrs
[11] = tested on: HeLa; experiment: Effect on cell cycle distribution in human HeLa cells assessed as reduction in G1 phase population at 5 uM preincubated for 30 mins in dark followed by light irradiation for 1 hr by RNase/propidium iodide staining based FACS analysis; type: functional; conditions: time 1.5 hrs; outline: as §2
[12] = Drug uptake in mitochondria of human HeLa cells assessed as drug accumulation at 1 uM measured after 30 mins by confocal microscopic analysis; type: ADME; conditions: 0.5 h
Outline: (§3)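 HeLa cells in high-glucose DMEM with 10% fetal calf serum were seeded on glass-bottom dishes for 24 h, then loaded with compound for 30 min at 37 °C. They were washed three times with DPBS and kept in phenol-red-free low-glucose DMEM. Live cells were imaged by confocal microscopy at 37 °C with 5% CO2, excited at 561 nm, with emission collected from 570 to 670 nm.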

[13] = tested on: HeLa; experiment: Induction of autophagy in human HeLa cells assessed as increase in MDC-positive autophagic vesicles at 5 uM preincubated for 30 mins followed by light irradiation for 1 hr and further incubated for 6 hrs in drug-free medium by MDC staining based confocal microscopic analysis; type: functional, cell-based; conditions: time 1.5 hrs
Outline: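 HeLa cells were seeded at 1.5 × 10^4 cells/cm2 in chamber slides and given 0.5 h compound incubation, then 1 h visible-light irradiation. Medium was replaced for a 6 h recovery. Cells were stained with monodansylcadaverine (0.05 mM in PBS, 10 min, 310 K) and imaged by confocal microscopy (ex 405 nm). Vacuoles were counted in at least 10 cells from two experiments. Controls were starvation in EBSS for 2 h and resveratrol 50 μM for 2 h.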

[14] = tested on: HeLa; experiment: Induction of apoptosis in human HeLa cells assessed as increase in total apoptotic cells at 5 uM preincubated for 30 mins in dark followed by irradiation for 1 hr and measured after 24 hrs by Annexin V-FITC/ Propidium iodide staining based flow cytometry analysis; type: functional, cell-based; conditions: time 25.5 hrs
Outline: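 HeLa cells were seeded at 1.5 × 10^5/well overnight and treated for 0.5 h, with or without 1 h visible-light irradiation, followed by 24 h recovery. Cells were trypsinized, resuspended in binding buffer, labelled with FITC-Annexin V and propidium iodide for 15 min at room temperature in the dark, and analysed by flow cytometry. Cisplatin (30 μM) served as positive control.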

[15] = Drug uptake in nucleolus of human HeLa cells assessed as drug accumulation at 1 uM measured after 30 mins by confocal microscopic analysis; type: ADME, subcellular; conditions: 0.5 h; outline: as §3
[16] = Drug uptake in human HeLa cells at 1 uM incubated for 30 mins by confocal microscopic analysis; type: ADME, cell-based; conditions: 0.5 h; outline: as §3
[17] = tested on: HeLa; experiment: Induction of ROS generation in human HeLa cells at 5 uM incubated for 1 hr in dark followed by irradiation with visible light for 1 hr under normoxic condition in presence of NaN3 by DCFH-DA staining based flow cytometric analysis; type: functional, cell-based; conditions: time 2.0 hrs; outline: as §1
[18] = tested on: HeLa; experiment: Induction of ROS generation in human HeLa cells assessed as increase in intracellular ROS level at 5 uM incubated for 1 hr in dark followed by irradiation with visible light for 1 hr under hypoxic condition by DCFH-DA staining based flow cytometric analysis; type: functional, cell-based; conditions: time 2.0 hrs; outline: as §1
[19] = Phototoxicity index, ratio of IC50 for cytotoxicity against human HeLa cells assessed as reduction in cell viability in dark under hypoxic condition to IC50 for phototoxicity against human HeLa cells upon LED light irradiation under hypoxic condition; type: toxicity, cell-based
Outline: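 Phototoxic index is the dark IC50 over the irradiated IC50 in HeLa cells. Both come from the MTT schedule of 1 h dark incubation plus 1 h visible-LED irradiation, then recovery in drug-free medium, run under 21% or 2% O2 as stated in the line.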

Q: For CN(C)c1ccc2c(c1)O/C(=C(/C#N)c1cc[n+](C)cn1)C=C2C(F)(F)F, which selectivity ratio [1] is on record?
A: 4.2

Q: Which selectivity ratio [1] does the source give for CN(C)c1ccc2c(c1)O/C(=C(/C#N)c1cc[n+](CC(F)(F)F)cc1)C=C2C(F)(F)F here?
A: 1.9

Q: Which selectivity ratio [2] does the source give for CN(C)c1ccc2c(c1)O/C(=C(/C#N)c1cc[n+](C)cc1)C=C2C(F)(F)F here?
A: > 5.1

Q: Which Activity [3] does the source give for CCN(CC)c1ccc2c(c1)O/C(=C(/C#N)c1cc[n+](CC(F)(F)F)cc1)C=C2C here?
A: inactive

Q: And the Activity [4]?
A: inactive

Q: What about the Activity [5] of the same compound?
A: Active

Q: What about the Activity [6] of the same compound?
A: inactive

Q: And the Activity [7]?
A: inactive

Q: What about the Activity [8] of the same compound?
A: Active

Q: What about the Activity [9] of the same compound?
A: inactive

Q: What about the Activity [10] of the same compound?
A: Active

Q: And the Activity [11]?
A: Active

Q: What about the Drug uptake [12] of the same compound?
A: Active

Q: And the Activity [13]?
A: inactive

Q: What about the Activity [14] of the same compound?
A: Active

Q: And the selectivity ratio [1]?
A: 4.3

Q: And the Drug uptake [15]?
A: Active

Q: And the Drug uptake [16]?
A: Active

Q: What about the Activity [17] of the same compound?
A: inactive

Q: And the Activity [18]?
A: inactive

Q: What about the “Ratio IC50” value [19] of the same compound?
A: 4.7

Q: Which selectivity ratio [1] does the source give for CCN(CC)c1ccc2c(c1)O/C(=C(/C#N)c1cc[n+](CC(=O)NCCCNC(=O)OC(C)(C)C)cc1)C=C2C here?
A: 2.7
